# Experimental data published in ChEMBL document CHEMBL4052618, “Design, synthesis, SAR discussion, in vitro and in vivo evaluation of novel selective EGFR modulator to inhibit L858R/T790M double mutants” (Eur J Med Chem, 2017).
# What was measured:
# [1] = target: Epidermal growth factor receptor (Homo sapiens, UniProt P00533, L858R); test: Inhibition of human recombinant cytoplasmic GST-tagged EGFR L858R mutant expressed in baculovirus using TK-substrate-biotin preincubated for 15 mins followed by substrate addition measured after 60 mins by FRET-based Z'-Lyte assay
# [2] = target: Tyrosine-protein kinase ITK/TSK (Homo sapiens) (UniProt Q08881); test: Inhibition of ITK (unknown origin) at 1 uM relative to control
# [3] = target: cAMP-dependent protein kinase catalytic subunit alpha (Homo sapiens) (UniProt P17612); test: Inhibition of PRKACA (unknown origin) at 1 uM relative to control
# [4] = target: Activated CDC42 kinase 1 (Homo sapiens) (UniProt Q07912); test: Inhibition of TNK2 (unknown origin) at 1 uM relative to control
# [5] = test system: NCI-H1975; test: In vivo anti tumor activity against human NCI-H1975 cells xenografted in nude C.B-17 SCID mouse model assessed as tumor volume at 10 mg/kg, ig for 18 days measured twice a week (reference value: 948.05 mm3); type: functional
# [6] = target: Insulin receptor-related protein (Homo sapiens) (UniProt P14616); test: Inhibition of INSRR (unknown origin) at 1 uM relative to control
# [7] = target: Vascular endothelial growth factor receptor 2 (Homo sapiens) (UniProt P35968); test: Inhibition of KDR (unknown origin) at 1 uM relative to control
# [8] = target: Tyrosine-protein kinase Blk (Homo sapiens) (UniProt P51451); test: Inhibition of BLK (unknown origin) at 1 uM relative to control
# [9] = test system: NCI-H1975; test: In vivo anti tumor activity against human NCI-H1975 cells xenografted in nude C.B-17 SCID mouse model assessed as tumor growth inhibition at 20 mg/kg, ig for 18 days measured twice a week relative to control; type: functional; conditions: NCI-H1975, po, 432 h, read-out: TGI
# Procedure, shortened: (§1)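 H1975 s.c. xenografts (5 × 10^6 cells) were grown in C.B-17 SCID mice and randomized at 100-150 mm3 (n = 9). Mice were dosed intragastrically once daily for 18 days against a PBS control. TGI% = (TWcontrol − TWtreatment)/TWcontrol × 100, where TW is the mean tumor weight on day 18.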
# [10] = target: Epidermal growth factor receptor (Homo sapiens, UniProt P00533, L858R/T790M); test: Inhibition of human recombinant cytoplasmic GST-tagged EGFR T790M/L858R double mutant (668 to 1210 residues) expressed in baculovirus using TK-substrate-biotin preincubated for 15 mins followed by substrate addition measured after 60 mins by FRET-based Z'-Lyte assay
# [11] = target: Epidermal growth factor receptor (Homo sapiens, UniProt P00533); test: Inhibition of human recombinant cytoplasmic GST-tagged EGFR (668 to 1210 residues) expressed in baculovirus using TK-substrate-biotin preincubated for 15 mins followed by substrate addition measured after 60 mins by FRET-based Z'-Lyte assay; conditions: read-out: IC50
# [12] = target: Testis-specific serine/threonine-protein kinase 1 (Homo sapiens) (UniProt Q9BXA7); test: Inhibition of STK22D (unknown origin) at 1 uM relative to control
# [13] = target: Protein kinase C beta type (Homo sapiens) (UniProt P05771); test: Inhibition of PRKCB1 (unknown origin) at 1 uM relative to control
# [14] = test system: HCC827; test: Antiproliferative activity against human HCC827 cells harboring EGFR E746-A750 deletion mutant; type: functional, cell-based
# [15] = target: Receptor tyrosine-protein kinase erbB-2 (Homo sapiens) (UniProt P04626); test: Inhibition of ERBB2 (HER2) (unknown origin) at 1 uM relative to control
# [16] = target: Tyrosine-protein kinase BTK (Homo sapiens) (UniProt Q06187); test: Inhibition of BTK (unknown origin) at 1 uM relative to control
# [17] = target: Fibroblast growth factor receptor 3 (Homo sapiens) (UniProt P22607); test: Inhibition of FGFR3 (unknown origin) at 1 uM relative to control
# [18] = target: Focal adhesion kinase 1 (Homo sapiens) (UniProt Q05397); test: Inhibition of PTK2 (unknown origin) at 1 uM relative to control
# [19] = target: Tyrosine-protein kinase JAK3 (Homo sapiens) (UniProt P52333); test: Inhibition of JAK3 (unknown origin) at 1 uM relative to control
# [20] = target: Serine/threonine-protein kinase Chk1 (Homo sapiens) (UniProt O14757); test: Inhibition of CHEK1 (unknown origin) at 1 uM relative to control
# [21] = Half life in human hepatocytes; type: ADME, cell-based, Hepatocyte
# [22] = AUC (0 to infinity) in Sprague-Dawley rat at 1 mg/kg, iv by LC-MS/MS analysis; type: ADME, organism-based; set-up: dose 1 mg/kg, time infinity, route intravenous; conditions: in vivo
# [23] = target: Serine/threonine-protein kinase Sgk1 (Homo sapiens) (UniProt O00141); test: Inhibition of SGK (unknown origin) at 1 uM relative to control
# [24] = Intrinsic clearance in human hepatocytes assessed per million cells; type: ADME, cell-based, Hepatocyte
# [25] = test system: NCI-H1975; test: In vivo anti tumor activity against human NCI-H1975 cells xenografted in nude C.B-17 SCID mouse model assessed as tumor growth inhibition at 10 mg/kg, ig for 18 days measured twice a week relative to control; type: functional; conditions: NCI-H1975, po, 432 h, read-out: TGI; procedure, shortened: as §1
# [26] = target: Inhibitor of nuclear factor kappa-B kinase subunit alpha (Homo sapiens) (UniProt O15111); test: Inhibition of CHUK (unknown origin) at 1 uM relative to control
# [27] = Clearance in Sprague-Dawley rat at 1 mg/kg, iv after 24 hrs by LC-MS/MS analysis; type: ADME, organism-based; conditions: in vivo
# Procedure, shortened: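 Male Sprague-Dawley rats (200-240 g) received 1 mg/kg by tail-vein injection in 2% DMSO, 20% PEG400 and 78% buffered saline, or 10 mg/kg by oral gavage in 0.5% methylcellulose. Orbital sinus blood was drawn into heparinized tubes at 2, 5, 15 and 30 min and at 1, 2, 4, 8, 12 and 24 h, then centrifuged. Plasma was measured by LC/MS/MS in SRM mode, with non-compartmental analysis.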
# [28] = test system: NCI-H1975; test: In vivo anti tumor activity against human NCI-H1975 cells xenografted in nude C.B-17 SCID mouse model assessed as tumor volume at 20 mg/kg, ig for 18 days measured twice a week (reference value: 948.05 mm3); type: functional
# [29] = target: Cyclin-dependent kinase 5/CDK5 activator 1 (Homo sapiens) (UniProt Q00535+Q15078); test: Inhibition of CDK5/p35 (unknown origin) at 1 uM relative to control; type: protein-complex assay
# [30] = test system: NCI-H1975; test: In vivo anti tumor activity against human NCI-H1975 cells xenografted in nude C.B-17 SCID mouse model assessed as tumor volume at 5 mg/kg, ig for 18 days measured twice a week (reference value: 948.05 mm3); type: functional
# [31] = target: Non-receptor tyrosine-protein kinase TYK2 (Homo sapiens) (UniProt P29597); test: Inhibition of TYK2 (unknown origin) at 1 uM relative to control
# [32] = Intrinsic clearance in rat liver microsomes; type: ADME, microsome; conditions: read-out: CLH
# [33] = target: Cytoplasmic tyrosine-protein kinase BMX (Homo sapiens) (UniProt P51813); test: Inhibition of BMX (unknown origin) at 1 uM relative to control
# Chain of Cytoplasmic tyrosine-protein kinase BMX (Homo sapiens) (P51813 whole entry): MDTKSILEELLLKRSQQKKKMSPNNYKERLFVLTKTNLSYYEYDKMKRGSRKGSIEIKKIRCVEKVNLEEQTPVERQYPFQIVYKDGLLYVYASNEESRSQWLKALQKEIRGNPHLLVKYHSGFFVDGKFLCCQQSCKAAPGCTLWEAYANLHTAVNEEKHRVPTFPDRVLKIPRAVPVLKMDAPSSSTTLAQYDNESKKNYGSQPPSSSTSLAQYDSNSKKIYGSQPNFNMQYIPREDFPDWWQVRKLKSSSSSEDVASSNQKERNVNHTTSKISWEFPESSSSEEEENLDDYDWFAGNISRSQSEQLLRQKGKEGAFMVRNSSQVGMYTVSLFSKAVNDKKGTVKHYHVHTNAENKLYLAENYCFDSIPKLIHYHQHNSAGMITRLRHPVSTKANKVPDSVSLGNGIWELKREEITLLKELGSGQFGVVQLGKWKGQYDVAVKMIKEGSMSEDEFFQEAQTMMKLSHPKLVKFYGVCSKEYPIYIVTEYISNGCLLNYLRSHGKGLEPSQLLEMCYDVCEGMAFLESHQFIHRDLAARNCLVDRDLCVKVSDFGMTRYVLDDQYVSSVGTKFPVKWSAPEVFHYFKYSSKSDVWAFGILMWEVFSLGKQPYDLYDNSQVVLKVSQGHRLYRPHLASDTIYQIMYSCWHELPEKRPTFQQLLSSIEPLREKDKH
# Chain of Cyclin-dependent kinase 5/CDK5 activator 1 (Homo sapiens) (Q00535 whole entry): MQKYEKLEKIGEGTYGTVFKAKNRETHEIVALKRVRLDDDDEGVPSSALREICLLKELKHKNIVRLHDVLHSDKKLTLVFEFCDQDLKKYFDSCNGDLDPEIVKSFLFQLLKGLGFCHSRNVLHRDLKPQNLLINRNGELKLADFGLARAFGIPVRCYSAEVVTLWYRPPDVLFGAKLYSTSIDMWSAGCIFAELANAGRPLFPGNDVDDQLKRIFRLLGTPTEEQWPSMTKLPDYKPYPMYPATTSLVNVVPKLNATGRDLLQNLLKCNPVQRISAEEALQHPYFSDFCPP
# Chain of Cyclin-dependent kinase 5/CDK5 activator 1 (Homo sapiens) (Q15078 99-307 partner limits assumed): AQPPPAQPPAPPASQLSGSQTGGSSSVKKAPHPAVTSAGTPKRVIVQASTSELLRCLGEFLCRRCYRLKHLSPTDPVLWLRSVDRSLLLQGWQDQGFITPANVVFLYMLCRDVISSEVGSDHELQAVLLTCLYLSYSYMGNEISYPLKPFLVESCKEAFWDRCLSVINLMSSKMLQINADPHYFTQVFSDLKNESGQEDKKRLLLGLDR
# Chain of Activated CDC42 kinase 1 (Homo sapiens) (Q07912 whole entry, looked up): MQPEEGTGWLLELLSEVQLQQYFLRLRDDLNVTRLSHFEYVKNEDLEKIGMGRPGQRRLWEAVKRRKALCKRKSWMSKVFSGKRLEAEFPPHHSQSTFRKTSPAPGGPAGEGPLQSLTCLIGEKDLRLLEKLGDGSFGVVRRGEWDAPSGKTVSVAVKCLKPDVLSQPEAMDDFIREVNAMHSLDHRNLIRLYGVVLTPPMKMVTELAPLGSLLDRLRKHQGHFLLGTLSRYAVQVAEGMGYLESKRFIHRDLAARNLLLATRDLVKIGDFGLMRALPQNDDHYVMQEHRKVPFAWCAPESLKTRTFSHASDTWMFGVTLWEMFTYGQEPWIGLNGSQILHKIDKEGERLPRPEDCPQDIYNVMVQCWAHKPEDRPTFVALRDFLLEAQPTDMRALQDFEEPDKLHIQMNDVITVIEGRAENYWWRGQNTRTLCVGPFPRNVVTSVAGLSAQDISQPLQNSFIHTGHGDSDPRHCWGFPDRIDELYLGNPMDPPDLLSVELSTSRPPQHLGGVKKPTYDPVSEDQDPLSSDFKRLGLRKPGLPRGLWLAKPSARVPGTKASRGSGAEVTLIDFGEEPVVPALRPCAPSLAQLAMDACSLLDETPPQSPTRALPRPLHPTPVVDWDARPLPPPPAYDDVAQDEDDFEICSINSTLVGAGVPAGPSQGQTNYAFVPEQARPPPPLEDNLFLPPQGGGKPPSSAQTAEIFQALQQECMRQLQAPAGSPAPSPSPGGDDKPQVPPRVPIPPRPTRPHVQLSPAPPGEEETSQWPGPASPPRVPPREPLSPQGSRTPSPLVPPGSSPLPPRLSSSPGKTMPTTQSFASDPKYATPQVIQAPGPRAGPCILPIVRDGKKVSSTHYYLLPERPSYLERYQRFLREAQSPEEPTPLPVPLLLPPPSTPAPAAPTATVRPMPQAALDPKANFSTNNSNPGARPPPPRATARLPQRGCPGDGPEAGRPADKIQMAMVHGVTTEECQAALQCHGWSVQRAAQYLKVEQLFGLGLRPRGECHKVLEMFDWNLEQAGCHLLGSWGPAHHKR
# Chain of Tyrosine-protein kinase ITK/TSK (Homo sapiens) (Q08881 whole entry): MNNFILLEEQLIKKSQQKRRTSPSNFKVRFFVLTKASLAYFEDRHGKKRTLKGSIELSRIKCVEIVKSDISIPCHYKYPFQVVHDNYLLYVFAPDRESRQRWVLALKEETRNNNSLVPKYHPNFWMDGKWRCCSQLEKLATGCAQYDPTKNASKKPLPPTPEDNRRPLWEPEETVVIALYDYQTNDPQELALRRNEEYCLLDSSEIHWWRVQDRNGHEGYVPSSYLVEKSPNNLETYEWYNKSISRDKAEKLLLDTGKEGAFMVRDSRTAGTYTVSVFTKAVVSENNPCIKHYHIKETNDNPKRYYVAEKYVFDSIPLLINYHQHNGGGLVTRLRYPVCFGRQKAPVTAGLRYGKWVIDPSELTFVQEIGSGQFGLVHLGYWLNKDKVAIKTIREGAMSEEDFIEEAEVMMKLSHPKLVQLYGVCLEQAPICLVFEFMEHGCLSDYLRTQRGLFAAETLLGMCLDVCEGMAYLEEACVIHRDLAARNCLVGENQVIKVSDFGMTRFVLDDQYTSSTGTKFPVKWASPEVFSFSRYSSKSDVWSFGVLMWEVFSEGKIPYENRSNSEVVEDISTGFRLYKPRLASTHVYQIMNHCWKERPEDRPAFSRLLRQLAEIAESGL
# Chain of Receptor tyrosine-protein kinase erbB-2 (Homo sapiens) (P04626 whole entry): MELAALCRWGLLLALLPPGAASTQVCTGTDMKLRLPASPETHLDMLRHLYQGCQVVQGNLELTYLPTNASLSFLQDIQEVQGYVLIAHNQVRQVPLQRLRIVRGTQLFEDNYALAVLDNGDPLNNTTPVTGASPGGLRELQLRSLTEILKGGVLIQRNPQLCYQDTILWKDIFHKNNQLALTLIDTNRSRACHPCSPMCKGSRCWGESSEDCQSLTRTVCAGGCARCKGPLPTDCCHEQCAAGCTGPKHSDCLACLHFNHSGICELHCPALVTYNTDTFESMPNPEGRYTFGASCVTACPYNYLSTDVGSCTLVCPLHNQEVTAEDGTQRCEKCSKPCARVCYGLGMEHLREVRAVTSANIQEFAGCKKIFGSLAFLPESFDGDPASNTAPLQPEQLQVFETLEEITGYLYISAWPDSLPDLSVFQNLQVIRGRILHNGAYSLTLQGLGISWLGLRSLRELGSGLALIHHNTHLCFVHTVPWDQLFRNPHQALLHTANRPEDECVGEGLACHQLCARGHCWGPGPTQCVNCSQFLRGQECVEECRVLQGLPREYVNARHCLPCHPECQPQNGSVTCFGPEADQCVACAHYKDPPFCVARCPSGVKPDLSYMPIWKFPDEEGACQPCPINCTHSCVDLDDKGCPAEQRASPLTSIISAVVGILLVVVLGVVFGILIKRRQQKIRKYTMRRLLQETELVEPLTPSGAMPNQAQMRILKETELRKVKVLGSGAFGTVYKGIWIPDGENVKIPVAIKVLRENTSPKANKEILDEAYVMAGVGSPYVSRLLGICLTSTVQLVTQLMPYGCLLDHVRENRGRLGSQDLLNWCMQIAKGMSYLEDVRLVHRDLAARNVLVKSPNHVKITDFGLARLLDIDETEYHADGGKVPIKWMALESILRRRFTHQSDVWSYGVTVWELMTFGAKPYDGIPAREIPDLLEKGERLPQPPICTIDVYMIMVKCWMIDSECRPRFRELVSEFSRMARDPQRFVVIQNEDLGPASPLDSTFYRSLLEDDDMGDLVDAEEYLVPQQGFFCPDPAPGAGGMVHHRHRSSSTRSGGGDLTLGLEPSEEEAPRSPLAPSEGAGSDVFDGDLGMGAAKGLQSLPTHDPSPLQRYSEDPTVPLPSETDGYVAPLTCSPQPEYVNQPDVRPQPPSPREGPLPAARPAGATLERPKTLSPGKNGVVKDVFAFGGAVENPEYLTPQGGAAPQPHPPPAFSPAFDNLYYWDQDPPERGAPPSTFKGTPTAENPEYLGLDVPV
# Chain of Fibroblast growth factor receptor 3 (Homo sapiens) (P22607 23-806 limits assumed): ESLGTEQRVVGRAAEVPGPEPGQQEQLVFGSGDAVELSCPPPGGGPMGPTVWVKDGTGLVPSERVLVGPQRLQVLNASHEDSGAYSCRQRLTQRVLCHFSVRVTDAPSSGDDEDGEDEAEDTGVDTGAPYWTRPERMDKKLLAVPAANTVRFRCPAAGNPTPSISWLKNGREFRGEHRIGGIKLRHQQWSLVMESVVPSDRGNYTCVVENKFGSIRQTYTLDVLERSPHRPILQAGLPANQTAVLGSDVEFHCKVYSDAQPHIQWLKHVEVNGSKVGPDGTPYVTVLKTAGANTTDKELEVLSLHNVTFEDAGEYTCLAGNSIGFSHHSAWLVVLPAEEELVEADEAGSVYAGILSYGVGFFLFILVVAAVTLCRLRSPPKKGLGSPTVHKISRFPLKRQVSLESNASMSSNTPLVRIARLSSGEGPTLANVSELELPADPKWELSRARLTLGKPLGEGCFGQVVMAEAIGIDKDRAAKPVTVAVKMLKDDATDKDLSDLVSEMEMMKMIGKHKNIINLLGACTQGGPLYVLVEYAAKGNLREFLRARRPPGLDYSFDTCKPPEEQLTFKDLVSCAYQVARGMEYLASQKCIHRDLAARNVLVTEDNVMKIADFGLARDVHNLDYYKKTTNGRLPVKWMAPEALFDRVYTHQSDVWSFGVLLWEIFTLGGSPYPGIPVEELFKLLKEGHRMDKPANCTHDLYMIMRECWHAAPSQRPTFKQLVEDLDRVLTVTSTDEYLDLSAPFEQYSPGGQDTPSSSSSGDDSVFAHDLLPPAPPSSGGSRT
smiles,measurement,setting,value
C=CC(=O)Nc1cc(Nc2nccc(-c3cn4c5c(cccc35)CCC4)n2)c(OC)cc1N(C)CCN(C)C,IC50,[1],5.3 to 6 nM
same,inhibition,[2],66%
same,inhibition,[3],2%
same,inhibition,[4],75%
same,Activity,[5],239.33 mm3
same,inhibition,[6],39%
same,inhibition,[7],37%
same,inhibition,[8],85%
same,inhibition in vivo at 20 mg/kg,[9],96.3%
same,IC50,[10],2.6 to 2.9 nM
same,IC50,[11],21.6 nM
same,inhibition,[12],72%
same,inhibition,[13],2%
same,IC50,[14],109 nM
same,inhibition,[15],87%
same,inhibition,[16],48%
same,inhibition,[17],9%
same,inhibition,[18],73%
same,inhibition,[19],89%
same,inhibition,[20],-6%
same,half-life,[21],2.31 h
same,AUC(0-inf),[22],194 ng·h/mL
same,inhibition,[23],10%
same,CLH,[24],5 µL/min/10^6 cells
same,inhibition in vivo at 10 mg/kg,[25],83.5%
same,inhibition,[26],14%
same,clearance,[27],86.2 mL/min/kg
same,Activity,[28],113.52 mm3
same,inhibition,[29],1%
same,Activity,[30],527.78 mm3
same,inhibition,[31],14%
same,CLint scaled,[32],54 mL/min/kg
same,inhibition,[33],80%
